Data from ChEMBL document CHEMBL2086376, “Total synthesis of 2''',5'''-diepisilvestrol and its C1''' epimer: key structure activity relationships at C1''' and C2'''” (J Nat Prod, 2012).
The source made the active and inactive calls. No cut-off for these calls is given here.

Columns and labels:
Oryctolagus cuniculus = species on record: Oryctolagus cuniculus; test: Inhibition of translation in rabbit reticulocyte lysate by luciferase assay; format: functional
Procedure, shortened: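 Cell-free translation in rabbit reticulocyte lysate, final KCl 135 mM, programmed with 8 μg/mL capped FF/HCV/Ren bicistronic mRNA. Firefly and Renilla luciferase activities were the read-out.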

[1] = Cytotoxicity against human lung cancer cells; format: functional; conditions: Cancer cell lines, read-out: ED50 (the source's name)
[2] = Cytotoxicity against human breast cancer cells; format: functional; conditions: Cancer cell lines, read-out: ED50 (the source's name)
[3] = Cytotoxicity against human colon cancer cells; format: functional, cell-based; conditions: Cancer cell lines
A549 = test: Cytotoxicity against human A549 cells; format: functional, cell-based
Leukemia cell = test: Anticancer activity in patient with chronic lymphocytic leukemia; format: functional; conditions: Homo sapiens, read-out: LC50 (the source's name)

SMILES	inhibition (Oryctolagus cuniculus)	EC50 [1] [nM]	EC50 [2] [nM]	further results
COC(=O)[C@H]1[C@@H](O)[C@@]2(O)c3c(OC)cc(O[C@H]4O[C@@H]([C@@H](O)CO)CO[C@@H]4OC)cc3O[C@@]2(c2ccc(OC)cc2)[C@@H]1c1ccccc1	inactive			
COC(=O)[C@H]1[C@@H](O)[C@@]2(O)c3c(OC)cc(O[C@@H]4O[C@@H]([C@H](O)CO)CO[C@@H]4OC)cc3O[C@@]2(c2ccc(OC)cc2)[C@@H]1c1ccccc1	Active	1.2	1.5	
COC(=O)[C@H]1[C@@H](O)[C@@]2(O)c3c(OC)cc(O[C@@H]4O[C@@H]([C@@H](O)CO)CO[C@H]4OC)cc3O[C@@]2(c2ccccc2)[C@@H]1c1ccccc1				IC50 [3]: 10 nM; IC50 (A549): 130 nM
COC(=O)[C@H]1[C@@H](O)[C@@]2(O)c3c(OC)cc(O[C@@H]4O[C@@H]([C@H](O)CO)CO[C@H]4OC)cc3O[C@@]2(c2ccc(OC)cc2)[C@@H]1c1ccccc1 [SILVESTROL]		1.2	1.5	CC50 (Leukemia cell): 6.9 nM
COC(=O)[C@H]1[C@@H](O)[C@@]2(O)c3c(OC)cc(O[C@@H]4O[C@@H]([C@@H](O)CO)CO[C@@H]4OC)cc3O[C@@]2(c2ccc(OC)cc2)[C@@H]1c1ccccc1	Active			
